In brackets after ≈: the same amount, converted by molar mass.
Tests used:
[1] = system: Influenza A virus; assay: Antiviral activity against Influenza A virus A/hanfang/359/95(H3N2) infected in MDCK cells assessed as inhibition of virus-induced cytopathicity after 40 hrs; format: functional, organism-based
Method in brief: (§1)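 CPE reduction in MDCK cells: cells grown 24 h at 37 °C, 5% CO2, then infected and held 2 h at 37 °C before the inoculum was removed. Threefold serial drug dilutions (8 levels from 20 mg/mL DMSO stocks) were added and incubated 40 h at 37 °C. CPE inhibition was scored against cell and virus controls to give IC50. Ribavirin and oseltamivir were the controls.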

[2] = Selectivity index, ratio of TC50 for MDCK cells to IC50 for Influenza A virus (A/Tianjinjinnan/15/2009/H1N1); format: toxicity, cell-based; settings: dog, read-out: Selectivity Index
Method in brief: (§2)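 Selectivity index = TC50 (MDCK, 48 h visual cytotoxicity) / IC50 from the 40 h CPE-inhibition assay for the given strain.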

[3] = Selectivity index, ratio of TC50 for MDCK cells to IC50 for Influenza A virus (A/FM/1/1947(H1N1)); format: toxicity, cell-based; settings: dog, read-out: Selectivity Index; method in brief: as §2
[4] = system: Influenza B virus; assay: Antiviral activity against Influenza B virus jifang/13/97 infected in MDCK cells assessed as inhibition of plaque formation after 3 to 4 days by crystal violet staining-based assay; format: functional, organism-based; settings: jifang/13/97, MDCK
Method in brief: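 Plaque reduction: MDCK monolayers in 12-well plates were PBS-washed and infected with influenza B in trypsin-free maintenance medium for 2 h at 37 °C, 5% CO2. Inoculum was removed and the cells washed three times. A 1.5% agarose/MEM overlay with trypsin (2 μg/ml) and drug was added. After 3-4 days, crystal violet (0.5%) plaque counts against no-drug wells gave IC50 by Reed & Muench. Ribavirin was the control.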

[5] = system: Influenza A virus; assay: Antiviral activity against Influenza A virus (A/FM/1/1947(H1N1)) infected in MDCK cells assessed as inhibition of virus-induced cytopathicity after 40 hrs; format: functional, organism-based; settings: A/Fort Monmouth/1/1947(H1N1); method in brief: as §1
[6] = Selectivity index, ratio of TC50 for MDCK cells to IC50 for Influenza B virus jifang/13/97; format: toxicity, cell-based; settings: dog, read-out: Selectivity Index; method in brief: as §2
[7] = system: Influenza B virus; assay: Antiviral activity against Influenza B virus jifang/13/97 infected in MDCK cells assessed as inhibition of virus-induced cytopathicity after 40 hrs; format: functional, organism-based; settings: jifang/13/97, MDCK; method in brief: as §1
[8] = Selectivity index, ratio of TC50 for MDCK cells to IC50 for Influenza A virus A/hanfang/359/95(H3N2); format: toxicity, cell-based; settings: dog, read-out: Selectivity Index; method in brief: as §2

For `NC(=O)c1ncn([C@@H]2O[C@H](CO)[C@@H](O)[C@H]2O)n1` [RIBAVIRIN], the IC50 [1] was 5.59 µg/mL (≈ 22.9 µM), the selectivity ratio [2] was 185 and the selectivity ratio [3] was 820. It also gave an IC50 [4] of 3.27 µg/mL (≈ 13.4 µM), an IC50 [5] of 1.92 µg/mL (≈ 7.86 µM) and a selectivity ratio [6] of 206. For the same compound, the IC50 [7] was 7.84 µg/mL (≈ 32.1 µM) and the selectivity ratio [8] was 213.

Source: ChEMBL document CHEMBL3124823, “1,2,3-Triazole-containing derivatives of rupestonic acid: click-chemical synthesis and antiviral activities against influenza viruses” (Eur J Med Chem, 2014)
